In ChEMBL document CHEMBL3351477, “A C-14 labeled Py-Im polyamide localizes to a subcutaneous prostate cancer tumor” (Bioorg Med Chem, 2014):

Key:
[1] = test system: Kidney; test: Drug level in human LNCaP cells xenografted NSG mouse kidney at 20 nmol, ip dosed on days 1, 4 and 7 measured 24 hrs after last dose by liquid scintillation counting method relative to single injection dose; assay type: ADME, organism-based; settings: in vivo
How it was run: (§1)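 Male NSG mice bearing subcutaneous flank LNCaP xenografts. The graft was 2.5M cells in 200 μL of 1:1 culture medium/matrigel, using cells at or below passage 25 with >90% viability by trypan blue. C-14 labeled compound was given i.p. at 20 nmol per animal 4-8 weeks after engraftment. Mice were euthanized by CO2. Tumor, kidney, liver and lung were excised.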

[2] = test system: Tumour; test: Drug level in human LNCaP cells xenografted NSG mouse tumor at 20 nmol, ip dosed on days 1, 4 and 7 measured 24 hrs after last dose by liquid scintillation counting method; assay type: ADME, organism-based, Neoplasm; settings: in vivo, read-out: Drug uptake; how it was run: as §1
[3] = test system: Tumour; test: Drug level in human LNCaP cells xenografted NSG mouse tumor at 20 nmol, ip measured after 24 hrs by liquid scintillation counting method; assay type: ADME, organism-based, Neoplasm; settings: in vivo; how it was run: as §1
[4] = test system: Liver; test: Drug level in human LNCaP cells xenografted NSG mouse liver at 20 nmol, ip dosed on days 1, 4 and 7 measured 24 hrs after last dose by liquid scintillation counting method relative to single injection dose; assay type: ADME, organism-based; settings: in vivo; how it was run: as §1
[5] = test system: Lung; test: Drug level in human LNCaP cells xenografted NSG mouse lung at 20 nmol, ip measured after 24 hrs by liquid scintillation counting method; assay type: ADME, organism-based; settings: in vivo; how it was run: as §1
[6] = test system: Tumour; test: Drug level in human LNCaP cells xenografted NSG mouse tumor at 20 nmol, ip dosed on days 1, 4 and 7 measured 24 hrs after last dose by liquid scintillation counting method relative to single injection dose; assay type: ADME, organism-based, Neoplasm; settings: in vivo; how it was run: as §1
[7] = test system: Liver; test: Drug level in human LNCaP cells xenografted NSG mouse liver at 20 nmol, ip measured after 24 hrs by liquid scintillation counting method relative to lung; assay type: ADME, organism-based; settings: in vivo; how it was run: as §1
[8] = test system: Kidney; test: Drug level in human LNCaP cells xenografted NSG mouse kidney at 20 nmol, ip measured up to 1 to 7 days by liquid scintillation counting method; assay type: ADME, organism-based; settings: in vivo; how it was run: as §1
[9] = test system: Tumour; test: Drug level in human LNCaP cells xenografted NSG mouse tumor at 20 nmol, ip measured after 24 hrs by liquid scintillation counting method relative to liver; assay type: ADME, organism-based; settings: in vivo; how it was run: as §1
[10] = test system: Liver; test: Drug level in human LNCaP cells xenografted NSG mouse liver at 20 nmol, ip measured after 24 hrs by liquid scintillation counting method; assay type: ADME, organism-based; settings: in vivo; how it was run: as §1
[11] = test system: Liver; test: Drug level in human LNCaP cells xenografted NSG mouse liver at 20 nmol, ip measured after 24 hrs by liquid scintillation counting method relative to kidney; assay type: ADME, organism-based; settings: in vivo; how it was run: as §1
[12] = test system: Tumour; test: Drug level in human LNCaP cells xenografted NSG mouse tumor at 20 nmol, ip measured after 4 hrs by liquid scintillation counting method relative to liver; assay type: ADME, organism-based; settings: in vivo; how it was run: as §1
[13] = test system: Lung; test: Drug level in human LNCaP cells xenografted NSG mouse lung at 20 nmol, ip measured up to 1 to 7 days by liquid scintillation counting method; assay type: ADME, organism-based; settings: in vivo; how it was run: as §1
[14] = test system: Liver; test: Drug level in human LNCaP cells xenografted NSG mouse liver at 20 nmol, ip measured up to 1 to 7 days by liquid scintillation counting method; assay type: ADME, organism-based; settings: in vivo; how it was run: as §1
[15] = test system: Kidney; test: Drug level in human LNCaP cells xenografted NSG mouse kidney at 20 nmol, ip measured after 24 hrs by liquid scintillation counting method; assay type: ADME, organism-based; settings: in vivo; how it was run: as §1
[16] = test system: Tumour; test: Drug level in human LNCaP cells xenografted NSG mouse tumor at 20 nmol, ip measured up to 1 to 7 days by liquid scintillation counting method; assay type: ADME, organism-based, Neoplasm; settings: in vivo; how it was run: as §1
[17] = test system: Tumour; test: Drug level in human LNCaP cells xenografted NSG mouse tumor at 20 nmol, ip measured after 24 hrs by liquid scintillation counting method relative to other tissues; assay type: ADME, organism-based, Neoplasm; settings: in vivo; how it was run: as §1

fold change (FC) [1] | concentration [2] | concentration ([3]; read-out: Drug uptake) | fold change (FC) [4] | Drug uptake [5] | fold change (FC) [6] | fold change (FC) [7] | Drug uptake [8] | fold change (FC) [9] | Drug uptake [10] | fold change (FC) [11] | fold change (FC) [12] | Drug uptake [13] | Drug uptake [14] | Drug uptake [15] | Drug uptake [16] | fold change (FC) [17] | Drug uptake [3] | Compound
1.8 | 2500 nM | 1060 nM | 1.8 | 0.12 mg/kg | 2.4 | 8.7 | 0.05 mg/kg | 1.5 | 1.04 mg/kg | 4.2 | 2 | 0.06 mg/kg | 0.27 mg/kg | 0.25 mg/kg | 0.45 mg/kg | 2 |  | CC(=O)N[C@H](CCNC(=O)c1cc(NC(=O)c2cc(NC(=O)c3cc(NC(=O)c4nccn4C)cn3C)cn2C)cn1C)C(=O)Nc1cn(C)c(C(=O)Nc2cc(C(=O)Nc3cc(C(=O)Nc4cc(C(=O)NCCCN(C)CCCN[14C](=O)c5cccc([14C](=O)O)c5)n(C)c4)n(C)c3)n(C)c2)n1
 |  |  |  | Active |  |  |  |  | Active |  |  |  |  | Active |  |  | Active | C[14C](=O)N[C@H](CCNC(=O)c1cc(NC(=O)c2cc(NC(=O)c3cc(NC(=O)c4nccn4C)cn3C)cn2C)cn1C)C(=O)Nc1cn(C)c(C(=O)Nc2cc(C(=O)Nc3cc(C(=O)Nc4cc(C(=O)NCCCN(C)CCCNC(=O)c5cccc(C(=O)O)c5)n(C)c4)n(C)c3)n(C)c2)n1
 |  |  |  | 0.93 mg/kg |  |  |  |  | Active |  |  |  |  | Active |  |  | Active | CN(CCCNC(=O)c1cc(NC(=O)c2cc(NC(=O)c3cc(NC(=O)c4nc(NC(=O)[C@H](N)CCNC(=O)c5cc(NC(=O)c6cc(NC(=O)c7cc(NC(=O)c8nccn8C)cn7C)cn6C)cn5C)cn4C)cn3C)cn2C)cn1C)CCCN[14C](=O)c1cccc([14C](=O)O)c1
